EBI2 block: EBI2 receptor antagonists, beta-arrestin recruitment, primary screen, cell-based, luminescence, 7a,25-OHC stimulation, uHTS | 7a,25-OHC stimulated | inhibition, % at 5 µM | 0.81% of 360,000 active | AID 651636, 2012; in the data active means inhibition above about 38%;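 further: enzyme fragment complementation signal reports receptor beta-arrestin coupling in cells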
CXCR6 inh: CXCR6 receptor inhibitors, primary screen, cell-based, beta-arrestin, luminescence, CHO-K1 PathHunter, 1536-well; C-X-C chemokine receptor type 6 (Homo sapiens), O00574; inhibition, % at 20 µM; 0.36% of 360,000 active; in the data active means inhibition above about 34%, passing the limit was not always enough;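 further: antagonist mode with CXCL16 agonist at 10 nM final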
APJ agonist: agonists of human apelin receptor APJ, primary screen, CHO-K1 cells, PathHunter beta-arrestin, luminescence; P35414; 0% DMSO wells, 100% apelin; activation, % at 20 µM; 0.11% of 330,000 active; AID 2520, 2010;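 active means activation more than six SD over the plate average, tested at 20 µM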
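Assay system: engineered CHO-K1 APJ arrestin reporter cells; Amount: 1000 CHO-K1 reporter cells seeded per well; Dosing: one dose, 20 µM compound, 1% DMSO; Times: compound stimulation 90 min at 25 °C, detection 60 min; Measured by: luminescent beta-gal fragment complementation, chemiluminescent substrate; Read-out: APJ–arrestin association signal; Controls: DMSO vs Apelin-13 10 nM.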
CCR6 antag: CCR6 receptor antagonists, primary screen, cell-based, CHO-K1, luminescence, beta-arrestin, uHTS; CHO-K1 CCR6 PathHunter beta-arrestin, CCL20-stimulated; inhibition, % at 20 µM; 0.49% of 340,000 active; AID 493098, 2011;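 active means compounds whose inhibition of the agonist-driven luminescence signal at 20 µM reaches about 50%, limit read from the data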;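 further: cells stimulated with CCL20 at 14 nM final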
Target sequence (P51684 whole entry, looked up): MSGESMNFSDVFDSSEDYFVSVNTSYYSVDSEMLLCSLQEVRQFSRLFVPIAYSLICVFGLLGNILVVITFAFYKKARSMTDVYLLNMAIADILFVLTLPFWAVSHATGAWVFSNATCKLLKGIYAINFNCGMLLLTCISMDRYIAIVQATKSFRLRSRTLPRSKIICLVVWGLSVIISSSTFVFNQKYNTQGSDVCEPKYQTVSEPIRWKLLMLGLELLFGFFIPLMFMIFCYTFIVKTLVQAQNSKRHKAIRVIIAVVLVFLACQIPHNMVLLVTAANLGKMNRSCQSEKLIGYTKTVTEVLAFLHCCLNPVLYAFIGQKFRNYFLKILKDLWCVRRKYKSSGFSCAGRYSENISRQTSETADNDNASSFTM
APJ antagonist: antagonists of human apelin receptor APJ, primary screen, CHO-K1 cells, beta-arrestin complementation, luminescence | P35414 | inhibition, % at 20 µM | 0.32% of 330,000 active | AID 2521, 2010;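 active means inhibition above about 40% at 20 µM, limit read from the data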;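 further: cells challenged with 10 nM apelin-13 agonist together with compound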
EBI2 antag conf: EBI2 antagonist hit retest, beta-arrestin, confirmation, cell-based, single concentration, luminescence, 7a,25-OHC stimulation | shares compounds with EBI2 block | 7a,25-OHC antagonism | inhibition, % at 5 µM | 29% of 2,400 active | AID 651997, 2013;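 active means inhibition of at least 50%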
EBI2 agonist: EBI2 agonist activity of antagonist hits, confirmation, counter-screen for EBI2 antagonist project, cell-based, single concentration, agonist mode, luminescence; shares compounds with EBI2 block; EBI2-expressing cells, 60 min; 0% vehicle, 100% 7α,25-dihydroxycholesterol control; activation, % at 5 µM; 2,400 tested, under 10 active; AID 652000, 2013;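 active means activation of at least 50%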
bGal cs: E. coli beta-galactosidase enzyme inhibition, confirmation, counter-screen for EBI2 antagonist project, biochemical, luminescence, single concentration | shares compounds with EBI2 block | purified beta-galactosidase, luminescent Galacton Star, 15 min | inhibition, % at 5 µM | 1% of 2,400 active;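 active means replicate-average signal at least 3 plate SD below neutral wells, shown as high inhibition, flagging enzyme-inhibiting false positives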;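 further: higher means stronger loss of beta-gal luminescence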
Each line names hits and unclear results; the compound was inactive in the other large screens (follow-up assays come after a bar, where shown). Sampled rows, rich in hits. Any-hit rate of the full collection: about 1.5%.

COC(=O)[C@@]1(Cc2ccc(F)cc2)[C@H]2c3cc(C(=O)N(C)C)n(CCc4c[nH]c5ccc(O)cc45)c3C[C@H]2CN1C(=O)c1ccccc1	none (no result: APJ agonist, CCR6 antag, APJ antagonist)
O=C(COc1ccc2cc(Br)ccc2c1)N1CCOCC1	EBI2 block 62 | EBI2 antag conf inactive | EBI2 agonist inactive | bGal cs inactive
O=C(NCc1ccncc1)c1ccc(OCc2ccccc2)cc1	none (no result: APJ agonist, APJ antagonist)
O=C(/C=C/c1ccco1)N1CCCC(c2ccccc2)C1 (stereo not given)	none
CC(C)(C)OC(=O)N1CCCC(C(=O)Nc2ccc(C(=O)NC3CC3)cc2)C1 (stereo not given)	none (no result: APJ agonist, APJ antagonist)
O=C(c1cccc(F)c1)N1CCN(C(=O)c2cc(-c3ccc(Cl)cc3Cl)on2)CC1	EBI2 block 44.5 | EBI2 antag conf inactive | EBI2 agonist inactive | bGal cs inactive
O=C(/C=C/c1cccs1)N1CCOCC1	none
COc1cc(F)c(C2=CC(=O)C[C@H](c3ccc(Cl)cc3)C2)cc1F	EBI2 block 57.9 | EBI2 antag conf inactive | EBI2 agonist inactive | bGal cs inactive
COc1cc(OC)cc(C(=O)N2CCN(C(=O)COc3ccc4ccccc4c3)CC2)c1	EBI2 block 85 | EBI2 antag conf 68 | EBI2 agonist inactive | bGal cs inactive
Cc1cccc(OCC(=O)Nc2ccccc2N2CCCCC2)c1	EBI2 block 52.5 | EBI2 antag conf inactive | EBI2 agonist inactive | bGal cs inactive
O=c1[nH]c2ccccc2nc1/C=C/c1ccccc1	none

Bioassay records (PubChem)
